# Results from different studies.
SMILES,cell line,test,conditions,IC50
N#CCCC1=CC2C=CC=CC1C2C1CCCCC1=O (centres unmarked),U-937,"cell growth or viability, flow cytometry",,81 nM
COc1ccccc1-c1c(C(F)(F)F)oc2cc(OC(=O)C(C)C)ccc2c1=O,human Neutrophil,"cell migration, inhibitor",,200 nM
COc1ccc(C(=O)C=Cc2ccc(OC)c(OC)c2)cc1,J774,"cell growth or viability, MTT",24 h,100 µg/mL
"Cl.Oc1cccc2c1[nH]c1c(C3=CC4(O)CC/C=C\CCCCN5CCC3C3(CC6/C=C\CCCCN6C43)C5)nccc12 (single isomer, unassigned; (+))",KB,"cell growth or viability, neutral red",48 h,0.69 µg/mL
CCc1c2c(nc3ccc(O)cc13)-c1cc3c(c(=O)n1C2)COC(=O)[C@]3(O)CC,HCCLM3,"cell growth or viability, MTT",72 h,3080 nM
Oc1ccc(Nc2nc(-c3ccc(Cl)cc3)cs2)cc1,UACC-903,"cell growth or viability, MTS",48 h,59100 nM
CC(C)C[C@H](NC(=O)[C@H](Cc1ccccc1)NC(=O)c1cnccn1)B(O)O,EFO-27,"cell growth or viability, ATP luminescence",,21 nM
O=C(Oc1ccc2c(=O)c(-c3ccccc3Cl)c(C(F)(F)F)oc2c1)c1cccs1,human Neutrophil,"cell migration, inhibitor",,80 nM
COc1ccc(-c2cc(-c3ccc4oc(=O)cc(C)c4c3O)nc(N)n2)cc1,KB,"cell growth or viability, MTT",72 h,> 128 µg/mL
O=C1CCCCC1C1C2C=CC=CC1C(CCN1C(=O)c3ccccc3C1=O)=C2 (centres unmarked),U-937,"cell growth or viability, flow cytometry",,27 nM
Cc1cc(=O)oc2ccc(-c3cc(-c4cccc(Cl)c4)nc(N)n3)c(O)c12,KB,"cell growth or viability, MTT",72 h,> 128 µg/mL
COc1cc(-c2ncn(/C=C\C(=O)OC(C)C)n2)cc(C(F)(F)F)c1,ML-2,cell growth or viability,72 h,99 nM
Cc1ccc(-c2cc(-c3ccc4oc(=O)cc(C)c4c3O)nc(N)n2)cc1,KB,"cell growth or viability, MTT",72 h,> 128 µg/mL
CC[C@@H](C)[C@H](N)C(=O)N1Cc2ccccc2C1,U-937,"cell growth or viability, ATP luminescence",48 h,> 60000 nM
COc1ccc(-c2cncc(N[C@@H](C)c3cccc(NC(=O)c4cncc(C)c4)c3)n2)cc1OC,NCI-H1703,"cell growth or viability, ATP luminescence",72 h,32 nM
Oc1ccc(/C=C/c2cc(O)cc(O)c2)cc1,J774,"cell growth or viability, resazurin",48 h,162000 nM
COc1ccccc1-c1c(C)oc2cc(OC(=O)c3ccco3)ccc2c1=O,human Neutrophil,"cell migration, inhibitor",,430 nM
COc1cc(Nc2nccc(-c3cnn4nc(OC)ccc34)n2)cc(C(F)(F)F)c1,EFO-27,"cell growth or viability, ATP luminescence",,790 nM
CCOC(=O)Oc1ccc2c(=O)c(-c3ccccc3OC)c(C(F)(F)F)oc2c1,human Neutrophil,"cell migration, inhibitor",,1000 nM
O=C1CCCCC1C1C2C=CC=CC1C(C1CC1)=C2 (centres unmarked),U-937,"cell growth or viability, flow cytometry",,41 nM
